# Test results reported in ChEMBL document CHEMBL1122426, “Radioiodine-labeled N,N-dimethyl-N'-(2-hydroxy-3-alkyl-5-iodobenzyl)-1,3-propanediamines for brain perfusion imaging” (J Med Chem, 1983).
# Legend:
# Rattus norvegicus [1] = organism: Rattus norvegicus; test: Effect of specific activity of compound on biodistribution in rats brain 1 hr after injection at the dose of 2.5 mg value expressed in average % dose per organ; value may range from 2.13 to 2.36; type: ADME, organism-based; conditions: in vivo
# Procedure, shortened: (§1)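 Rats received an intravenous injection of the I-125 labeled diamine with added unlabeled carrier (6.25, 2.5, 0.25 or 0.025 mg per dose). At 1 h, organs were counted. Percent dose per organ came from comparing tissue radioactivity with diluted aliquots of the injected dose. Values are the average and range of 3 rats. Brain/blood ratio was taken from % dose per gram, calculated using mean organ weights (brain 1.65 g; blood 18 g).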
# Rattus norvegicus [2] = organism: Rattus norvegicus; test: Effect of specific activity of compound on biodistribution in rats lungs after injection at the dose of 0.025 mg value expressed in average % dose per organ; value may range from 12.0 to 14.5; type: ADME, organism-based, Lung; conditions: in vivo; procedure, shortened: as §1
# Rattus norvegicus [3] = test: Biodistribution of I-125 labeled compound in rat thyroid, 1 hr after intravenous injection. value expressed in average % dose per organ; value may range from 0.17 to 0.23; type: ADME, organism-based, Thyroid gland; conditions: in vivo
# Rattus norvegicus [4] = organism: Rattus norvegicus; test: Effect of specific activity of compound on biodistribution in rats heart 1 hr after injection at the dose of 6.25 mg value expressed in average % dose per organ; value may range from 0.30 to 0.36; type: ADME, organism-based; conditions: in vivo; procedure, shortened: as §1
# Rattus norvegicus [5] = test: Biodistribution of I-125 labeled compound in rat lungs, 1 hr after intravenous injection. value expressed in average % dose per organ; value may range from 10.6 to 15.1; type: ADME, organism-based, Lung; conditions: in vivo
# Rattus norvegicus [6] = test: Biodistribution of I-125 labeled compound in rat muscle, 2 min after intravenous injection value expressed in average % dose per organ; value may range from 5.84 to 12.8; type: ADME, organism-based, Muscle tissue; conditions: in vivo
# [7] = Biodistribution of [123I]- compound in a monkey brain. 1 hr after intravenous injection. the value expressed in %dose/organ; type: ADME, organism-based; conditions: simiiformes, in vivo
# [8] = Biodistribution of [125I]- compound in a monkey spleen. 1 hr after intravenous injection. the value expressed in %dose/gram; conditions: simiiformes, in vivo
# [9] = Biodistribution of [125I]- compound in a monkey muscle. 1 hr after intravenous injection. the value expressed in%dose/organ; conditions: simiiformes, in vivo
# [10] = Biodistribution of [125I]- compound in a monkey kidneys. 1 hr after intravenous injection. the value expressed in %dose/gram; conditions: simiiformes, in vivo
# [11] = Biodistribution of [125I]- compound in a monkey brain to blood ratio 1 hr after intravenous injection. the value expressed in %dose/gram; conditions: simiiformes, in vivo
compound,measurement,setting,value
Cc1cc(I)cc(CNCCCN(C)C)c1O,Average dose per organ,Rattus norvegicus [1],2.21%
same,Average dose per organ,Rattus norvegicus [2],12.8%
same,Average dose per organ,Rattus norvegicus [3],0.19%
same,Average dose per organ,Rattus norvegicus [4],0.33%
same,Average dose per organ,Rattus norvegicus [5],11.7%
same,Average dose per organ,Rattus norvegicus [6],9.24%
same,Dose per organ,[7],3.18%
same,Dose/g,[8],0.267%
same,Dose per organ,[9],17.3%
same,Dose/g,[10],0.602%
same,Ratio,[11],17.5
